In the library only some 2.2% were active in any assay of this set; here they are far more common.
b-catenin transl: beta-catenin nuclear translocation modulation; HeLa beta-catenin nuclear translocation, immunofluorescence imaging; nuclear translocation activity, % at 5 µM; hit rate 0.3% among 190,000; AID 1665;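 active = nuclear translocation activity above 50% at 5 µM, with a well cell count of 50 or more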;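 also: per-cell ratio of nuclear to cytoplasmic median beta-catenin stain intensity; plate controls were DMSO negative control for no effect and GSK-3 inhibitor IX positive control for full effect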
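test system = HeLa cells, endogenous beta-catenin | dosing = single 5 µM dose plus 0.02–20 µM confirmation series | times = compound treatment 24 h, 37°C, 5% CO2 | technique = beta-catenin immunofluorescence imaging with DAPI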
APP transl inh: APP translation inhibition. inhibition, % at 2 µM. hit rate 0.82% among 190,000. SH-SY5Y APP 5'UTR-luciferase reporter, luminescence;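 active = inhibition above a set limit, derived from the sample mean plus 3 SD, cut at about 45% in these data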
Ba/F3 V617F tox: loss of viability in JAK2V617F-driven Ba/F3 cells | Ba/F3 EpoR-JAK2V617F viability, ATP luminescence | inhibition, % at 5.6 µM | hit rate 1.1% among 220,000 | AID 1446;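 active = inhibition above the campaign mean plus 3 SD over all tested compounds, cut at about 24% in these data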;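 also: cytokine-independent growth of Ba/F3 cells driven by EpoR plus mutant JAK2; 0% = DMSO-treated cells and 100% = JAK inhibitor I control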
BaF3 parental: parental Ba/F3 viability inhibition as JAK2V617F counter-screen | hit rate 1.1% among 220,000 | inhibition, % at 5.6 µM | CellTiter-Glo ATP luminescence;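 active = inhibition above a per-campaign cutoff, the mean inhibition of all tested compounds plus 3 SD, cut at about 27% in these data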;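 also: 0% = DMSO wells and 100% = JAK Inhibitor I control wells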
IEC-6 tox: counter-screen for KLF5 inhibitors: cytotoxicity in IEC-6 cells | inhibition, % at 5 µM | IEC-6 cytotoxicity, luminescence viability | hit rate 0.78% among 290,000; in the data active = inhibition above about 22%;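 also: 0% = plate median of test compound wells and 100% = cytotoxic reference compound wells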
MT stabilizer: microtubule stabilization, imaging screen; HeLa tubulin immunostaining HCS, 24 h; share of cells brighter than vehicle mean+2SD; % tubulin-high responders, % at 10 µM; hit rate 0.83% among 200,000;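 active = plate Z-score above 3 for both tubulin-high and condensed-nucleus cell shares, with cell loss under 80%, at 10 µM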;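 also: anti alpha tubulin signal scored within the nucleus-defined area of each cell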
Starred values were filed as active, the others as inactive.

Results for COc1cc(C(=O)Nc2ccc(Br)cc2C(=O)c2cc(OC)c(OC)c(OC)c2)cc(OC)c1OC ?
b-catenin transl: 4; APP transl inh: -9; Ba/F3 V617F tox: -4; BaF3 parental: -3; IEC-6 tox: 4; MT stabilizer: 34*

Results for CCO[C@H]1OC(C(N)=O)=C[C@@H](c2coc3ccccc3c2=O)[C@@H]1CCCO ?
b-catenin transl: 0; APP transl inh: -2; Ba/F3 V617F tox: 2; BaF3 parental: 2; IEC-6 tox: 2; MT stabilizer: 1

What do the screens show for `NC(=O)C(=CNc1nc(-c2ccc(Cl)c(Cl)c2)cs1)C(N)=O`?
b-catenin transl: -1; Ba/F3 V617F tox: -6; BaF3 parental: 0; IEC-6 tox: 0

How did COc1ccc(-c2nn(-c3ccccc3)cc2/C=N/n2cnnc2)cc1OC do in these assays?
APP transl inh: -1; Ba/F3 V617F tox: -2; BaF3 parental: 3; IEC-6 tox: 0; MT stabilizer: 2

Results for CCC(=O)OCCNc1cc(SCCC(=O)OC)c2nonc2c1[N+](=O)[O-] ?
b-catenin transl: -4; APP transl inh: -10; Ba/F3 V617F tox: 1; BaF3 parental: 4; IEC-6 tox: -5; MT stabilizer: 4

Results for Cc1ccc(C(C)C)c(OCC(=O)NC2CCN(C)CC2)c1 ?
IEC-6 tox: -7

How did O=C(Nc1ccccc1)c1nn(-c2ccccc2)c(=O)cc1C(F)(F)F do in these assays?
b-catenin transl: 1; APP transl inh: -17; Ba/F3 V617F tox: -7; BaF3 parental: -3; IEC-6 tox: 1; MT stabilizer: 16*

Results for O=C(Nc1ccccc1)Nc1ccc(Br)c(Cl)c1 ?
b-catenin transl: -1; APP transl inh: -45; Ba/F3 V617F tox: 0; BaF3 parental: 3; IEC-6 tox: 9; MT stabilizer: 1

Results for COc1ccc(/C=C/C(=O)c2cc(Br)ccc2OC(=O)c2ccco2)cc1OC ?
b-catenin transl: 29; APP transl inh: 87*; Ba/F3 V617F tox: 4; BaF3 parental: 5; IEC-6 tox: 0; MT stabilizer: 4

How did CCCN(CCC)C1=CC(=[N+]2CCCC2)CC(C)(C)C1 do in these assays?
b-catenin transl: 1; APP transl inh: -2; Ba/F3 V617F tox: 88*; BaF3 parental: 72*; IEC-6 tox: 20; MT stabilizer: 3

Results for COc1ccccc1OCC(=O)NN=C(Cc1ccccc1)Cc1ccccc1 ?
APP transl inh: 9; Ba/F3 V617F tox: 0; BaF3 parental: 5; IEC-6 tox: 6; MT stabilizer: 1

How did Cc1ccc(C[n+]2cccc(-c3ccccc3)c2)c(C)c1 do in these assays?
b-catenin transl: 4; APP transl inh: -4; Ba/F3 V617F tox: 77*; BaF3 parental: 69*; IEC-6 tox: 13; MT stabilizer: 4

How did CCn1ncc(Br)c1C(=O)Nc1ccc(F)c([N+](=O)[O-])c1 do in these assays?
b-catenin transl: -3; APP transl inh: 3; Ba/F3 V617F tox: -2; BaF3 parental: 3; IEC-6 tox: 25*; MT stabilizer: 2

How did Cc1c(C(C)C)c(=O)n(-c2ccc(S(=O)(=O)NC3CCCCC3)cc2)n1C do in these assays?
b-catenin transl: 0; APP transl inh: 12; Ba/F3 V617F tox: 37*; BaF3 parental: 41*; IEC-6 tox: 5; MT stabilizer: 4

How did FC(F)(F)c1cccc(NC(=S)N(CCCN2CCCC2)Cc2cccn2Cc2ccc(Cl)cc2)c1 do in these assays?
b-catenin transl: 1; APP transl inh: -19; Ba/F3 V617F tox: 11; BaF3 parental: 13; IEC-6 tox: 9; MT stabilizer: 76*

What do the screens show for `CCOc1ccc(C(=O)c2ccc(OCC)c(N)c2)cc1N`?
b-catenin transl: 5; APP transl inh: -29; Ba/F3 V617F tox: 2; BaF3 parental: 7; IEC-6 tox: 8; MT stabilizer: 53*

Results for N#CC1=C(N)NC(SCc2ccc(F)cc2)=C(C#N)C12CCCCC2 ?
APP transl inh: 11; Ba/F3 V617F tox: 0; BaF3 parental: 5; IEC-6 tox: 9; MT stabilizer: 47*

What do the screens show for `O=C(CSc1ccc(Cl)cc1)Nc1ccccc1N1CCN(C(=O)c2ccccc2)CC1`?
APP transl inh: -20; Ba/F3 V617F tox: 2; BaF3 parental: 68*; IEC-6 tox: 3; MT stabilizer: 4

Results for CC(=O)c1cccc(N=c2scc(-c3ccc(S(=O)(=O)N4CCOCC4)cc3)n2CCO)c1 ?
APP transl inh: 17; Ba/F3 V617F tox: 43*; BaF3 parental: 47*; IEC-6 tox: 4; MT stabilizer: 1

Results for O=C(Nc1nnc(SCc2ccc(F)cc2)s1)c1cccnc1Cl ?
b-catenin transl: 0; APP transl inh: 6; Ba/F3 V617F tox: -2; BaF3 parental: 2; IEC-6 tox: -7; MT stabilizer: 15

Source: PubChem BioAssay (several laboratories)
